# Test results taken from ChEMBL document CHEMBL1145431, “Improved anti-osteoporosis potency and reduced endometrial membrane hyperplasia during hormone replacement therapy with estrogen-RGD peptide conjugates” (2007).
# Where a SMILES comes first, the peptide text is derived from it. The star is where a group is joined. X1 = C[C@]12CC[C@@H]3c4ccc(OCC(=O)*)cc4CC[C@H]3[C@@H]1CCC2O
# How the values were obtained:
# Mus musculus [1] = experiment: Effect on dry weight of femurs in mouse at 0.1103 mmol/kg, po; type: functional, Femur
# Outline: (§1)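 Female Kuiming mice (7 weeks old, 30.7 ± 3.1 g) under abdominal OVX, sham group abdominorotomy only. From day 5 after surgery, dosed orally once daily for 4 weeks at 110.3 × 10-3 mmol/kg in 0.5% CMC (0.2 mL), vehicle group CMC alone. Blood drawn retro-orbitally, then left femur and organs removed under pentobarbital (40.0 mg/kg, i.p.).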
# Mus musculus [2] = experiment: Effect on serum calcium level in mouse at 0.1103 mmol/kg, po; type: functional
# Outline: (§2)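 Oral OVX Kuiming mouse model, dosed daily for 4 weeks at 110.3 × 10-3 mmol/kg in 0.5% CMC. Retro-orbital blood stood 30 min at room temperature and was spun at 3000 g for 20 min. Serum kept at -20 °C. Calcium read by o-methylphenolphthalein complexone, phosphorus by molybdenum blue, ALP by activity on disodium phenylphosphate substrate.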
# Mus musculus [3] = experiment: Effect on serum phosphorous Concentration in mouse at 0.110 mmol/kg, po; type: functional; outline: as §2
# Mus musculus [4] = experiment: Effect on lung weight in mouse at 0.1103 mmol/kg, po; type: functional; outline: as §1
# Mus musculus [5] = experiment: Effect on spleen weight in mouse at 0.1103 mmol/kg, po; type: functional; outline: as §1
# Mus musculus [6] = experiment: Increase in body weight in ovariectomized mouse at 0.1103 mmol/kg, ip once daily for 4 weeks; type: functional
# Outline: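 Female Kuiming mice (30.7 ± 3.1 g) underwent abdominal OVX; the sham group had abdominorotomy only. From day 5 after surgery, i.p. dosing once daily for 4 weeks at 110.3 × 10-3 mmol/kg in aqueous 0.5% CMC. Body weight was recorded on the day of the last administration.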
# Mus musculus [7] = experiment: Effect on serum ALP lavel in ovariectomized mouse at 0.1103 mmol/kg, ip once daily for 4 weeks; type: functional
# Outline: (§3)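 OVX Kuiming mice dosed i.p. daily for 4 weeks in 0.5% CMC. Blood taken retro-orbitally on the day after the last dose, stood 30 min, spun at 3000 g for 20 min, serum stored at -20 °C. Calcium by o-methylphenolphthalein complexone, phosphorus by molybdenum blue, ALP by activity with disodium phenylphosphate substrate.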
# Mus musculus [8] = experiment: Effect on serum calcium level in ovariectomized mouse at 0.1103 mmol/kg, ip once daily for 4 weeks; type: functional; outline: as §3
# Mus musculus [9] = experiment: Effect on serum phosphorus level in ovariectomized mouse at 0.1103 mmol/kg, ip once daily for 4 weeks; type: functional; outline: as §3
# Mus musculus [10] = experiment: Effect on dry weight of femurs in ovariectomized mouse at 0.1103 mmol/kg, ip once daily for 4 weeks; type: functional, Femur
# Outline: (§4)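 Female Kuiming mice (7 weeks, 30.7 ± 3.1 g) ovariectomized, sham group abdominorotomy. From day 5, i.p. once daily for 4 weeks at 110.3 × 10-3 mmol/kg in 0.5% CMC. Left femur cleaned, length measured, defatted in chloroform-methanol (2:1, 2 × 3 h), dried 120 °C 6 h for dry weight, ashed 800 °C 8 h. Mineral content = ash/dry weight. Ash dissolved in 6 N HCl and diluted. Ca by o-methylphenolphthalein complexone, P by molybdenum blue. Lungs and livers weighed directly.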
# Mus musculus [11] = experiment: Effect on femur ash weight in ovariectomized mouse at 0.1103 mmol/kg, ip once daily for 4 weeks; type: functional; outline: as §4
# Mus musculus [12] = experiment: Effect on femur length in ovariectomized mouse at 0.1103 mmol/kg, ip once daily for 4 weeks; type: functional; outline: as §4
# Mus musculus [13] = experiment: Effect on calcium level in ovariectomized mouse at 0.1103 mmol/kg, ip once daily for 4 weeks; type: functional; outline: as §4
# Mus musculus [14] = experiment: Effect on phosphorus level in ovariectomized mouse at 0.1103 mmol/kg, ip once daily for 4 weeks; type: functional; outline: as §4
# Mus musculus [15] = experiment: Effect on lung weight in ovariectomized mouse at 0.1103 mmol/kg, ip once daily for 4 weeks; type: functional; outline: as §4
# Mus musculus [16] = experiment: Effect on liver weight in ovariectomized mouse at 0.110 mmol/kg, ip once daily for 4 weeks; type: functional; outline: as §4
# Mus musculus [17] = experiment: Effect on uterus weight in ovariectomized mouse at 0.1103 mmol/kg, ip once daily for 4 weeks; type: functional
# Outline: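 Female Kuiming mice (7 weeks old, 30.7 ± 3.1 g), abdominal OVX under pentobarbital (40.0 mg/kg i.p.). From day 5 after surgery, i.p. injection once daily for 4 weeks, compound in aqueous 0.5% CMC prepared just before use. The day after the last dose, mice were anesthetized and killed, and lungs, livers, spleens and uteri were removed and weighed directly. n = 12, ANOVA, p < 0.05.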
# Mus musculus [18] = experiment: Effect on femur ash weight in recipient mouse at 0.055 mmol/kg, ip; type: functional
# Outline: (§5)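 Dose-response in OVX Kuiming mice, i.p. daily for 4 weeks in 0.5% CMC at 11.03, 55.15 or 110.3 × 10-3 mmol/kg. Left femur: length, then defatting, drying at 120 °C for 6 h (dry weight), ashing at 800 °C for 8 h. Ash/dry ratio gives mineral content. Ash Ca and P measured colorimetrically. Liver, lung and spleen weighed directly. n = 12, ANOVA.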
# Mus musculus [19] = experiment: Effect on femur ash weight in recipient mouse at 0.011 mmol/kg, ip; type: functional; outline: as §5
# Mus musculus [20] = experiment: Effect on femur length in recipient mouse at 0.011 mmol/kg, ip; type: functional; outline: as §5
# Mus musculus [21] = experiment: Effect on phosphorous level in mouse femur at 0.055 mmol/kg, ip; type: functional; outline: as §5
# Mus musculus [22] = experiment: Effect on mineral level in mouse femur at 0.055 mmol/kg, ip; type: functional; outline: as §5
# Mus musculus [23] = experiment: Effect on mineral level in mouse femur at 0.011 mmol/kg, ip; type: functional; conditions: in the assay text read “0.11 mmol/kg” for “0.011 mmol/kg”; outline: as §5
# Mus musculus [24] = experiment: Effect on serum phosphorous level in mouse at 0.011 mmol/kg, ip; type: functional; conditions: in the assay text read “0.11 mmol/kg” for “0.011 mmol/kg”
# Outline: (§6)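 Dose-response in OVX Kuiming mice, i.p. daily for 4 weeks in 0.5% CMC at 11.03, 55.15 or 110.3 × 10-3 mmol/kg. Serum from retro-orbital blood (3000 g, 20 min). Calcium by o-methylphenolphthalein complexone, phosphorus by molybdenum blue, ALP by activity on disodium phenylphosphate. n = 12, ANOVA.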
# Mus musculus [25] = experiment: Effect on serum ALP level in mouse at 0.055 mmol/kg, ip; type: functional; outline: as §6
# Mus musculus [26] = experiment: Effect on liver weight in mouse at 0.055 mmol/kg, ip; type: functional; outline: as §5
# Mus musculus [27] = experiment: Effect on liver weight in mouse at 0.011 mmol/kg, ip; type: functional; outline: as §5
# Mus musculus [28] = experiment: Effect on lung weight in mouse at 0.055 mmol/kg, ip; type: functional; outline: as §5
# Mus musculus [29] = experiment: Effect on spleen weight in mouse at 0.055 mmol/kg, ip; type: functional; outline: as §5
# Mus musculus [30] = experiment: Effect on spleen weight in mouse at 0.011 mmol/kg, ip; type: functional; outline: as §5
# Mus musculus [31] = experiment: Effect on uterus weight in mouse at 0.055 mmol/kg, ip; type: functional
# Outline: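 Dose study in abdominally ovariectomized female Kuiming mice (30.7 ± 3.1 g). Daily i.p. dosing in aqueous 0.5% CMC from day 5 after surgery for 4 weeks, at 110.3, 55.15 or 11.03 × 10-3 mmol/kg. Liver, lung, spleen and uterus were removed after pentobarbital euthanasia and weighed. n = 12, ANOVA, p < 0.05.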
# Mus musculus [32] = experiment: Effect on serum phosphorous level in mouse at […] mmol/kg, ip; type: functional; outline: as §3
# Mus musculus [33] = experiment: Effect on serum calcium level in mouse at 0.1103 mmol/kg, ip; type: functional; outline: as §3
# Mus musculus [34] = experiment: Effect on serum ALP level in mouse at 0.1103 mmol/kg, ip; type: functional; outline: as §3
SMILES,Activity (Mus musculus [1]) [mg],Activity (Mus musculus [2]) [mmol/L],Activity (Mus musculus [3]) [mmol/L],Activity (Mus musculus [4]) [mg],Activity (Mus musculus [5]) [mg],Activity (Mus musculus [6]) [g],Activity (Mus musculus [7]) [U/L],Activity (Mus musculus [8]) [mmol/L],Activity (Mus musculus [9]) [mmol/L],Activity (Mus musculus [10]) [mg],Activity (Mus musculus [11]) [mg],Activity (Mus musculus [12]) [cm],Activity (Mus musculus [13]) [%],Activity (Mus musculus [14]) [%],Activity (Mus musculus [15]) [mg],Activity (Mus musculus [16]) [g],Activity (Mus musculus [17]) [mg],Activity (Mus musculus [18]) [mg],Activity (Mus musculus [19]) [mg],Activity (Mus musculus [20]) [cm],further results
CC(C)[C@H](NC(=O)[C@H](CC(=O)O)NC(=O)CNC(=O)[C@H](CCCNC(=N)N)NC(=O)COc1ccc2c(c1)CC[C@@H]1[C@@H]2CC[C@]2(C)C(O)CC[C@@H]12)C(=O)O (stereo partly drawn) (X1-RGDV-OH),68.4,2.04,1.61,163,134,35.2,30.514,2.003,1.6,63.7,40,1.64,58.35,24.991,162,1.363,50.3,32.3,20.6,1.64,Activity (Mus musculus [21]): 24.315%; Ratio (Mus musculus [22]): 0.539; Ratio (Mus musculus [23]): 0.63; Activity (Mus musculus [24]): 1.6 mmol/L; Activity (Mus musculus [25]): 32.786 U/L; Activity (Mus musculus [26]): 1.462 g; Activity (Mus musculus [27]): 1.48 g; Activity (Mus musculus [28]): 179 mg; Activity (Mus musculus [29]): 140 mg; Activity (Mus musculus [30]): 156 mg; Activity (Mus musculus [31]): 57.6 mg; Activity (Mus musculus [32]): 1.6 mmol/L; Activity (Mus musculus [33]): 2.005 mmol/L; Activity (Mus musculus [34]): 30.5 U/L
C[C@]12CC[C@@H]3c4ccc(OCC(=O)N[C@@H](CCCNC(=N)N)C(=O)NCC(=O)N[C@@H](CC(=O)O)C(=O)N[C@@H](CO)C(=O)O)cc4CC[C@H]3[C@@H]1CCC2O (stereo partly drawn) (X1-RGDS-OH),68.6,2.03,1.6,166,138,35.2,31.429,2.004,1.599,63.4,37,1.642,54.885,24.949,173,1.377,42.5,31.6,18.1,1.642,Activity (Mus musculus [21]): 24.274%; Ratio (Mus musculus [22]): 0.479; Ratio (Mus musculus [23]): 0.582; Activity (Mus musculus [24]): 1.599 mmol/L; Activity (Mus musculus [25]): 33.616 U/L; Activity (Mus musculus [26]): 1.397 g; Activity (Mus musculus [27]): 1.42 g; Activity (Mus musculus [28]): 167 mg; Activity (Mus musculus [29]): 136 mg; Activity (Mus musculus [30]): 125 mg; Activity (Mus musculus [31]): 48.6 mg; Activity (Mus musculus [32]): 1.599 mmol/L; Activity (Mus musculus [33]): 2.014 mmol/L; Activity (Mus musculus [34]): 31.4 U/L
